Measurements as given in ChEMBL document CHEMBL1123648, “Synthesis, chemical reactivity, and antileukemic activity of 5-substituted 6,7-bis(hydroxymethyl)pyrrolo[1,2-c]thiazole biscarbamates and the corresponding sulfoxides and sulfones” (1987).

Experiments:
[1] = Toxicity day survivors expressed as number of animals that survived to day five/ number of test animals under control group A at a dose of 25 mg/kg; 6 survived out of 6; format: functional, Mus musculus
[2] = Antileukemic activity against Murine P388 lymphocytic leukemia, body weight difference of the test animals compared to control group A animals at a dose of 100 mg/kg; format: functional, Mus musculus; parameters: unit not given here
Summary of the method: (§1)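 CD2F1 mice implanted intraperitoneally with ascitic fluid carrying ca. 1×10^6 P388 cells, under the NCI protocol. Dosing was intraperitoneal, starting 24 h after inoculation, then every 24 h for five doses in total. The body weight difference of treated mice is taken against untreated controls. Toxicity day survivors are the mice alive at day five out of those tested.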

[3] = Percent increase in life span of test animals compared to untreated tumor-bearing control group A animals at a dose of 50 mg/kg; format: functional; settings: Mus musculus
[4] = Percent increase in life span of test animals compared to untreated tumor-bearing control group A animals at a dose of 200 mg/kg; format: functional; settings: Mus musculus
[5] = Toxicity day survivors expressed as number of animals that survived to day five/ number of test animals under control group A at a dose of 50 mg/kg; 6 survived out of 6; format: functional, Mus musculus
[6] = Toxicity day survivors expressed as number of animals that survived to day five/ number of test animals under control group A at a dose of 200 mg/kg; 6 survived out of 6; format: functional, Mus musculus
[7] = Antileukemic activity against Murine P388 lymphocytic leukemia, body weight difference of the test animals compared to control group A animals at a dose of 200 mg/kg; format: functional, Mus musculus; summary of the method: as §1
[8] = Antileukemic activity against Murine P388 lymphocytic leukemia, body weight difference of the test animals compared to control group A animals at a dose of 50 mg/kg; format: functional, Mus musculus; parameters: unit not given here; summary of the method: as §1
[9] = Percent increase in life span of test animals compared to untreated tumor-bearing control group A animals at a dose of 25 mg/kg; format: functional; settings: Mus musculus
[10] = Toxicity day survivors expressed as number of animals that survived to day five/ number of test animals under control group A at a dose of 400 mg/kg; 6 survived out of 6; format: functional, Mus musculus
[11] = Antileukemic activity against Murine P388 lymphocytic leukemia, body weight difference of the test animals compared to control group A animals at a dose of 25 mg/kg; format: functional, Mus musculus; parameters: unit not given here; summary of the method: as §1
[12] = Antileukemic activity against Murine P388 lymphocytic leukemia, body weight difference of the test animals compared to control group A animals at a dose of 400 mg/kg; format: functional, Mus musculus; summary of the method: as §1
[13] = Toxicity day survivors expressed as number of animals that survived to day five/ number of test animals under control group A at a dose of 100 mg/kg; 6 survived out of 6; format: functional, Mus musculus
[14] = Percent increase in life span of test animals compared to untreated tumor-bearing control group A animals at a dose of 100 mg/kg; format: functional; settings: Mus musculus
[15] = Percent increase in life span of test animals compared to untreated tumor-bearing control group A animals at a dose of 400 mg/kg; format: functional; settings: Mus musculus
P388 [16] = assay: Log cell population relative to cell population at the beginning of treatment compared to control group A at a dose of 100 mg/kg; format: functional, Mus musculus
P388 [17] = assay: Log cell population relative to cell population at the beginning of treatment compared to control group A at a dose of 50 mg/kg; format: functional, Mus musculus
[18] = Toxicity day survivors expressed as number of animals that survived to day five/ number of test animals under control group A at a dose of 400 mg/kg; 3 survived out of 6; format: functional, Mus musculus
P388 [19] = assay: Log cell population relative to cell population at the beginning of treatment compared to control group A at a dose of 200 mg/kg; format: functional, Mus musculus
P388 [20] = assay: Log cell population relative to cell population at the beginning of treatment compared to control group A at a dose of 25 mg/kg; format: functional, Mus musculus
[21] = Antileukemic activity against Murine P388 lymphocytic leukemia, body weight difference of the test animals compared to control group A animals at a dose of 12.5 mg/kg; format: functional, Mus musculus; summary of the method: as §1
[22] = Toxicity day survivors expressed as number of animals that survived to day five/ number of test animals under control group A at a dose of 12.5 mg/kg; 6 survived out of 6; format: functional, Mus musculus
[23] = Toxicity day survivors expressed as number of animals that survived to day five/ number of test animals under control group A at a dose of 50 mg/kg; 5 survived out of 6; format: functional, Mus musculus
P388 [24] = assay: Log cell population relative to cell population at the beginning of treatment compared to control group A at a dose of 6.25 mg/kg; format: functional, Mus musculus
[25] = Percent increase in life span of test animals compared to untreated tumor-bearing control group A animals at a dose of 12.5 mg/kg; format: functional; settings: Mus musculus
[26] = Antileukemic activity against Murine P388 lymphocytic leukemia, body weight difference of the test animals compared to control group A animals at a dose of 6.25 mg/kg; format: functional, Mus musculus; summary of the method: as §1
[27] = Toxicity day survivors expressed as number of animals that survived to day five/ number of test animals under control group A at a dose of 6.25 mg/kg; format: functional, Mus musculus
[28] = Percent increase in life span of test animals compared to untreated tumor-bearing control group A animals at a dose of 6.25 mg/kg; format: functional; settings: Mus musculus
[29] = Toxicity day survivors expressed as number of animals that survived to day five/ number of test animals under control group A at a dose of 100 mg/kg; 3 survived out of 6; format: functional, Mus musculus
P388 [30] = assay: Log cell population relative to cell population at the beginning of treatment compared to control group A at a dose of 12.5 mg/kg; format: functional, Mus musculus
[31] = Antileukemic activity against Murine P388 lymphocytic leukemia, body weight difference of the test animals compared to control group C animals at a dose of 50 mg/kg; format: functional, Mus musculus; parameters: unit not given here; summary of the method: as §1
P388 [32] = assay: Log cell population relative to cell population at the beginning of treatment compared to control group C at a dose of 100 mg/kg; format: functional, Mus musculus
[33] = Percent increase in life span of test animals compared to untreated tumor-bearing control group C animals at a dose of 50 mg/kg; format: functional; settings: Mus musculus
[34] = Toxicity day survivors expressed as number of animals that survived to day five/ number of test animals under control group C at a dose of 25 mg/kg; 6 survived out of 6; format: functional, Mus musculus
[35] = Antileukemic activity against Murine P388 lymphocytic leukemia, body weight difference of the test animals compared to control group C animals at a dose of 100 mg/kg; format: functional, Mus musculus; parameters: unit not given here; summary of the method: as §1
[36] = Toxicity day survivors expressed as number of animals that survived to day five/ number of test animals under control group C at a dose of 100 mg/kg; 6 survived out of 6; format: functional, Mus musculus
[37] = Percent increase in life span of test animals compared to untreated tumor-bearing control group C animals at a dose of 25 mg/kg; format: functional; settings: Mus musculus
[38] = Antileukemic activity against Murine P388 lymphocytic leukemia, body weight difference of the test animals compared to control group C animals at a dose of 200 mg/kg; format: functional, Mus musculus; summary of the method: as §1
[39] = Toxicity day survivors expressed as number of animals that survived to day five/ number of test animals under control group C at a dose of 200 mg/kg; 6 survived out of 6; format: functional, Mus musculus
P388 [40] = assay: Log cell population relative to cell population at the beginning of treatment compared to control group C at a dose of 25 mg/kg; format: functional, Mus musculus
[41] = Percent increase in life span of test animals compared to untreated tumor-bearing control group C animals at a dose of 100 mg/kg; format: functional; settings: Mus musculus
P388 [42] = assay: Log cell population relative to cell population at the beginning of treatment compared to control group C at a dose of 50 mg/kg; format: functional, Mus musculus
[43] = Antileukemic activity against Murine P388 lymphocytic leukemia, body weight difference of the test animals compared to control group C animals at a dose of 25 mg/kg; format: functional, Mus musculus; summary of the method: as §1
[44] = Antileukemic activity against Murine P388 lymphocytic leukemia and toxicity day survivors expressed as number of animals that survived to day five/ number of test animals under control group C at a dose of 50 mg/kg; 6 survived out of 6; format: functional, Mus musculus

CC(C)NC(=O)OCc1c(COC(=O)NC(C)C)c(-c2ccc(Cl)c(Cl)c2)n2c1CSC2
TDS [1]: 6 | BWD [2]: -0.9 | ILS at 50 mg/kg [3]: -12% | ILS at 200 mg/kg [4]: -12% | TDS [5]: 6 | TDS [6]: 6 | BWD [7]: -1.7 | BWD [8]: -1.3 | ILS at 25 mg/kg [9]: -9% | TDS [10]: 6 | BWD [11]: -1.3 | BWD [12]: -1.3 | TDS [13]: 6 | ILS at 100 mg/kg [14]: -13% | ILS at 400 mg/kg [15]: -11%

Cc1c(COC(=O)NC(C)C)c(COC(=O)NC(C)C)c2n1C[S+]([O-])C2 (stereo not given)
KE (P388 [16]): -0.08 | KE (P388 [17]): -0.69 | BWD [2]: -0.1 | ILS at 50 mg/kg [3]: 26% | ILS at 200 mg/kg [4]: 76% | TDS [5]: 6 | TDS [6]: 6 | BWD [7]: -2.6 | TDS [18]: 3 | BWD [8]: -0.6 | KE (P388 [19]): 3.94 | BWD [12]: -4.5 | TDS [13]: 6 | ILS at 100 mg/kg [14]: 32%

Cc1c(COC(=O)NC(C)C)c(COC(=O)NC(C)C)c2n1CSC2
TDS [1]: 6 | KE (P388 [20]): 2.61 | BWD [2]: -4.9 | BWD [21]: -1.9 | TDS [22]: 6 | TDS [23]: 5 | KE (P388 [24]): 1.27 | ILS at 12.5 mg/kg [25]: 42% | TDS [6]: 0 | BWD [8]: -3.5 | ILS at 25 mg/kg [9]: 73% | BWD [26]: -1.3 | TDS [27]: 6 | BWD [11]: 1.9 | ILS at 6.25 mg/kg [28]: 54% | TDS [29]: 3 | KE (P388 [30]): 0.4

CNC(=O)OCc1c(COC(=O)NC)c2n(c1C)CS(=O)(=O)C2
BWD [31]: 0.6 | KE (P388 [32]): 0.33 | ILS at 50 mg/kg [33]: 40% | TDS [34]: 6 | BWD [35]: -2.5 | TDS [36]: 6 | ILS at 25 mg/kg [37]: 22% | BWD [38]: -2.1 | TDS [39]: 6 | KE (P388 [40]): -0.05 | ILS at 100 mg/kg [41]: 104% | KE (P388 [42]): 0.03 | BWD [43]: 0.3 | TDS [44]: 6
